# “Also recorded” adds a separate entry of the source.
# How the values were obtained:
# bovine bc1 complex = bovine bc1 complex (Bos taurus, UniProt P00157+P13272); test: Ubiquinol-cytochrome c reductase activity of purified bc1 complex; assay type: biochemical; details: for Selectivity Coefficient (comparison in words): IC50 bovine enzyme divided by IC50 yeast enzyme, Fig. 5
# Method in brief: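 Bovine heart bc1 complex, 2.5 nM, in phosphate pH 7.0 buffer with sucrose, EDTA, azide, KCN, dodecylmaltoside and 40 µM cytochrome c at 23 °C. Enzyme preincubated 1 min with increasing test compound; started with decylbenzoquinol; cytochrome c reduction read at 550 vs 539 nm. Duplicates averaged. IC50 taken from titration curves; Selectivity Coefficient = bovine IC50 / yeast IC50.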
# [1] = biological target: center P of the yeast cytochrome bc1 complex (Saccharomyces cerevisiae, UniProt P00163+P08067); test: Pre-steady-state oxidant-induced reduction of cytochrome b through center P; assay type: biochemical; details: 2 µM inhibitor, bc1 complex pre-reduced with quinol, 3 µM antimycin
# Method in brief: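 Then 3 µM antimycin and 2 µM test compound added, 1 min further. Rapid-mixed with 3 µM cytochrome c; stopped-flow rapid-scanning spectroscopy at 24 °C. Absorbance change at 562 and 578 nm extracted; 12–19 data sets averaged.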
# [2] = biological target: center N of the yeast cytochrome bc1 complex (Saccharomyces cerevisiae, UniProt P00163+P08067); test: Pre-steady-state reduction of cytochrome b through center N; assay type: biochemical; details: 2 µM NQ1, 3 µM stigmatellin, oxidized bc1 complex
# Method in brief: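 Stopped-flow rapid scanning at 24 °C: 1 µM oxidized yeast bc1 complex with 3 µM stigmatellin, with or without 2 µM test compound. Rapid-mixed with 30 µM 2,3-dimethoxy-5-methyl-6-decyl-1,4-benzoquinol. Cytochrome b reduction followed as absorbance time course at 562 and 578 nm; 12–19 data sets averaged.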
# avian malaria = details: cited from earlier work
# malaria = details: cited from earlier work
# [3] = cited from earlier work
SMILES,Selectivity Coefficient (comparison in words) (bovine bc1 complex),inhibition of oxidant-induced reduction of cytochrome b through center P [1],other results
"CC(CCCCCC(F)(F)F)CC1=C(O)C(=O)c2ccccc2C1=O (centres unmarked) [NQ1, 2-OH-3-(2-Me-trifluorooctyl)-naphthoquinone]",higher selectivity than atovaquone,completely inhibited,"effect on cytochrome b reduction through center N [2]: no effect; also recorded: identical, superimposed kinetic traces in the presence and absence"
"CCCCCCC(C)CC1=C(O)C(=O)c2c(C)cccc2C1=O (centres unmarked) [NQ2, 2-OH-3-(2-Me-octyl)-8-Me-naphthoquinone]",higher selectivity than atovaquone,,
"Cc1cccc2c1C(=O)C(O)=C(CC(C)CCCCCC(F)(F)F)C2=O (centres unmarked) [NQ3, 2-OH-3-(2-Me-trifluorooctyl)-8-Me-naphthoquinone]",higher selectivity than atovaquone,,
CCCCCCC(C)CC1=C(O)C(=O)c2ccccc2C1=O (centres unmarked) [S-10576],greatest selectivity,,Selectivity Coefficient relative to that of atovaquone (bovine bc1 complex; Selectivity Coefficient = IC50 bovine enzyme divided by IC50 yeast enzyme): ~10 fold; efficacy against avian malaria (avian malaria): effective; efficacy in humans (malaria): ineffective; metabolism and excretion in vivo [3]: terminal two carbons of the side chain are modified by oxidation and the resulting more water soluble compound is rapidly excreted
"O=C1C(O)=C([C@H]2CC[C@H](c3ccc(Cl)cc3)CC2)C(=O)c2ccccc21 [atovaquone, 2-[trans-4-(4’-chlorophenyl)cyclohexyl]-3-hydroxy-1,4-hydroxynaphthoquinone, reference compound]",,greatly inhibited,

# — publication PMC2787711 (Biochimica et biophysica acta, 2009)
